Assay results of several laboratories.
OPRK1: Kappa-type opioid receptor (OPRK1, Homo sapiens, UniProt P41145)
CNR1: Cannabinoid receptor 1 (CNR1, Homo sapiens, UniProt P21554)
PFF0160c: Dihydroorotate dehydrogenase (quinone), mitochondrial (PFF0160c, Plasmodium falciparum, UniProt Q08210)

SMILES | target | test | setting | endpoint | value
COc1ccc(C(=O)N[C@H]2CC[C@@]3(O)[C@H]4Cc5ccc(O)c6c5[C@@]3(CCN4CC3CC3)[C@H]2O6)s1 | OPRK1 | ligand displacement, radioligand | cell membranes | Ki | 1.69 nM
CCCCCc1cc(O)c2c(c1)OC(C)(CCC=C(C)C)C=C2 (stereo not drawn) | CNR1 | ligand displacement, radioligand | – | Ki | 6760 nM
CNC(=O)c1ccc(-c2cnn3ccc(C(=O)N(C)c4ccc(Cl)c(C(=O)OC)c4)cc23)cc1 | Serine/threonine-protein kinase WNK1 (WNK1, Homo sapiens, UniProt Q9H4A3) | enzyme activity, inhibitor | – | IC50 | > 30000 nM
O=C(N=Nc1c(O)n(CCCCCF)c2ccccc12)c1ccccc1 | CNR1 | ligand displacement, radioligand | cell membranes | Ki | 2240 nM
NC(=O)c1ccc(C(=O)N[C@H]2CC[C@@]3(O)[C@H]4Cc5ccc(O)c6c5[C@@]3(CCN4CC3CC3)[C@H]2O6)s1 | OPRK1 | ligand displacement, radioligand | cell membranes | Ki | 1.91 nM
CCn1ccc2c(Cc3ccc(C(F)(F)F)nc3)n(C)nc2c1=O | PFF0160c | enzyme activity, inhibitor | – | IC50 | 1580 nM
N#Cc1ccc(C(=O)N[C@H]2CC[C@@]3(O)[C@H]4Cc5ccc(O)c6c5[C@@]3(CCN4CC3CC3)[C@H]2O6)s1 | OPRK1 | ligand displacement, radioligand | cell membranes | Ki | 3.61 nM
Cn1nc2c(=O)n(C3CC3)cnc2c1[C@@](O)(c1cnc(C(F)(F)F)c(Cl)c1)C(F)(F)F | PFF0160c | enzyme activity, inhibitor | – | IC50 | 5010 nM
CCCCCn1c(O)c(N=NC(=O)c2ccccc2)c2ccccc21 | CNR1 | β-arrestin recruitment, agonist | – | EC50 | 780 nM
CC[C@@](O)(c1ccc(F)c(Cl)c1)c1c2ccn(C3CC3)c(=O)c2nn1C | PFF0160c | enzyme activity, inhibitor | – | IC50 | 6.31 nM
C=CCCCn1c(O)c(N=NC(=O)c2ccccc2)c2ccccc21 | CNR1 | β-arrestin recruitment, agonist | – | EC50 | 1040 nM
Cc1nn(C2CC2)c(=O)c2nn(C)c(Cc3ccc(C(F)(F)F)c(C#N)c3)c12 | PFF0160c | enzyme activity, inhibitor | – | IC50 | 200 nM
COC(=O)[C@@H](NC(=O)c1nn(Cc2ccc(F)cc2)c2ccccc12)C(C)C | CNR1 | G protein activation, agonist | – | EC50 | ~4 nM
Cn1nc2c(=O)n(C3CC3)ncc2c1[C@](O)(c1ccc(C(F)(F)F)c(Cl)c1)C(F)(F)F | PFF0160c | enzyme activity, inhibitor | – | IC50 | 7.94 nM
CC(=O)Nc1ccc(C(=O)N[C@H]2CC[C@@]3(O)[C@H]4Cc5ccc(O)c6c5[C@@]3(CCN4CC3CC3)[C@H]2O6)s1 | OPRK1 | ligand displacement, radioligand | cell membranes | Ki | 4.96 nM
